*1 amine or outer side, *2 acyl side, *3 side chain or, on linkers, in order; H or OH if unused. Where a SMILES comes first, the peptide text is derived from it. Bridges are numbered along the chain shown (N, C = ends). [ ]: non-standard residue; d: D form. X1 = CSCC[C@@H](C(=O)[*:2])N(C[C@@H](CS[*:3])NC(C)=O)[*:1]
Experiments:
[1] = molecular target: Low-density lipoprotein receptor (Homo sapiens) (UniProt P01130); test: Displacement of S-tagged Ac-DSGL[CMPRLRGC]cDPR-NH2 from human DsRed2-fused LDLR expressed in CHO cells at 10 uM after 1 hr by FRET assay; assay type: cell-based
How it was run: (§1)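 CHO cells stably expressing hLDLR-DsRed2 (Ham-F12, 5% FBS, Geneticin) at 800 000 cells/well were incubated in triplicate with S-tagged reference peptide (10 μM) plus test peptide (10 μM) in Ham-F12/1% BSA, 1 h, 37 °C. Scrambled and untagged peptide controls were included; values are means of at least three points.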

[2] = molecular target: Low-density lipoprotein receptor (Homo sapiens) (UniProt P01130); test: Displacement of S-tagged Ac-[cMPRLRGC]c-NH2 from human DsRed2-fused LDLR expressed in CHO cells at 10 uM after 1 hr by FRET assay; assay type: cell-based; how it was run: as §1

Sequence of Low-density lipoprotein receptor (Homo sapiens) (P01130 whole entry, the tested form may be a part): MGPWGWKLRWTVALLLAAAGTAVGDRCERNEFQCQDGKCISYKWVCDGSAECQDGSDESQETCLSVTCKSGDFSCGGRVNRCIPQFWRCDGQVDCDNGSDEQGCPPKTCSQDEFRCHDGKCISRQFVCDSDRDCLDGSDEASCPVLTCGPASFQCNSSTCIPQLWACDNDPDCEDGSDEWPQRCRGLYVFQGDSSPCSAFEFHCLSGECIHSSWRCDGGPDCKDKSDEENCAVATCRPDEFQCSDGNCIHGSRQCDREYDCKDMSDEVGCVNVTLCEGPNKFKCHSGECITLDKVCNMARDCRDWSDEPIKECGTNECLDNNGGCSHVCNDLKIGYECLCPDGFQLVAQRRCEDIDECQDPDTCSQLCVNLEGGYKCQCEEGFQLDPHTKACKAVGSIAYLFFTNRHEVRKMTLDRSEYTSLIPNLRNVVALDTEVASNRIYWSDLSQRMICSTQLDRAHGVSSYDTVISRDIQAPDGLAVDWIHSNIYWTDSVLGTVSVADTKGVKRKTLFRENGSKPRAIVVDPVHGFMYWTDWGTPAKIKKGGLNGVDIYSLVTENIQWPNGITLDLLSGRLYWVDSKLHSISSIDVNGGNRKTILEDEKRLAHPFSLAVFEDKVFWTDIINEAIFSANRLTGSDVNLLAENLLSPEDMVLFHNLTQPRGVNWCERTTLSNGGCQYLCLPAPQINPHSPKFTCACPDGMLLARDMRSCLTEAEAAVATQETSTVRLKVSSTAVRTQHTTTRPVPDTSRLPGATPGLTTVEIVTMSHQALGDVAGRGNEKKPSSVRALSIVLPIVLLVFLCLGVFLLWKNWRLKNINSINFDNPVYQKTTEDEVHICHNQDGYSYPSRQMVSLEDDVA

Structure (SMILES) | inhibition [1] [%] | inhibition [2] [%]
CC(=O)N[C@@H](CC(=O)O)C(=O)N[C@@H](CO)C(=O)NCC(=O)N[C@@H](CC(C)C)C(=O)N[C@H]1CSSC[C@@H](C(=O)N[C@@H](CC(=O)O)C(=O)N2CCC[C@H]2C(=O)N[C@@H](CCCNC(=N)N)C(N)=O)NC(=O)CNC(=O)[C@H](CCCNC(=N)N)NC(=O)[C@H](CC(C)C)NC(=O)[C@H](CCCNC(=N)N)NC(=O)[C@@H]2CCCN2C(=O)[C@H](C)NC1=O (Ac-DSGLCAPRLRGCDPR-NH2; disulfide 5-12) | 0 | 
CSCC[C@@H]1NC(=O)[C@@H](NC(=O)[C@H](CC(C)C)NC(=O)CNC(=O)[C@H](CO)NC(=O)[C@H](C)NC(C)=O)CSSC[C@@H](C(=O)N[C@@H](CC(=O)O)C(=O)N2CCC[C@H]2C(=O)N[C@@H](CCCNC(=N)N)C(N)=O)NC(=O)CNC(=O)[C@H](CCCNC(=N)N)NC(=O)[C@H](CC(C)C)NC(=O)[C@H](CCCNC(=N)N)NC(=O)[C@@H]2CCCN2C1=O (Ac-ASGLCMPRLRGCDPR-NH2; disulfide 5-12) | 55 | 
CSCC[C@H](NC(=O)[C@@H]1CCCN1C(=O)[C@H]1CSSC[C@H](N)C(=O)NCC(=O)N[C@@H](CCCNC(=N)N)C(=O)N[C@@H](CC(C)C)C(=O)N[C@@H](CCCNC(=N)N)C(=O)N1)C(=O)NC(C)=O |  | 34
CSCC[C@@H]1NC(=O)[C@@H](NC(=O)[C@H](CC(C)C)NC(=O)CNC(=O)[C@H](C)NC(=O)[C@H](CC(=O)O)NC(C)=O)CSSC[C@@H](C(=O)N[C@@H](CC(=O)O)C(=O)N2CCC[C@H]2C(=O)N[C@@H](CCCNC(=N)N)C(N)=O)NC(=O)CNC(=O)[C@H](CCCNC(=N)N)NC(=O)[C@H](CC(C)C)NC(=O)[C@H](CCCNC(=N)N)NC(=O)[C@@H]2CCCN2C1=O (Ac-DAGLCMPRLRGCDPR-NH2; disulfide 5-12) | 20 | 
CSCC[C@@H]1NC(=O)[C@@H](NC(C)=O)CSC[C@@H](C(N)=O)NC(=O)[C@H](CCCNC(=N)N)NC(=O)[C@@H]2CCCN2C1=O | 0 | 
CC(=O)N[C@@H]1CSSC[C@@H](C(N)=O)NC(=O)CNC(=O)[C@H](CCCNC(=N)N)NC(=O)[C@H](CC(C)C)NC(=O)[C@H](CCCNC(=N)N)NC(=O)[C@@H]2CCCN2C(=O)[C@@H]2CSCN2C1=O |  | 0
CSCC[C@@H]1NC(=O)[C@H](NC(C)=O)CSSC[C@@H](C(N)=O)NC(=O)CNC(=O)[C@H](CCCNC(=N)N)NC(=O)[C@H](CC(C)C)NC[C@H](CCCNC(=N)N)NC(=O)[C@@H]2CCCN2C1=O |  | 58
CSCCC1NC(=O)[C@H](NC(C)=O)CNC(=O)C[C@@H](C(N)=O)NC(=O)CNC(=O)[C@H](CCCNC(=N)N)NC(=O)[C@H](CC(C)C)NC(=O)[C@H](CCCNC(=N)N)NC(=O)[C@@H]2CCCN2C1=O (single isomer, unassigned) |  | 12
CC(=O)N[C@@H]1CSSC[C@@H](C(N)=O)NC(=O)CNC(=O)[C@H](CCCNC(=N)N)NC(=O)[C@H](CC(C)C)NC(=O)[C@H](CCCNC(=N)N)NC(=O)[C@@H]2CCCN2C(=O)[C@H](Cc2cccs2)NC1=O |  | 0
CSCC[C@H](NC(=O)[C@H]1CSSC[C@H](N)C(=O)NCC(=O)N[C@@H](CCCNC(=N)N)C(=O)N[C@@H](CC(C)C)C(=O)N[C@@H](CCCNC(=N)N)C(=O)N2CCC[C@H]2C(=O)N1)C(=O)NC(C)=O |  | 28
CSCC[C@@H]1NC(=O)[C@H](NC(C)=O)CSSC[C@@H](C(N)=O)NC(=O)[C@@H](C)NC(=O)[C@H](CCCNC(=N)N)NC(=O)[C@H](CC(C)C)NC(=O)[C@H](CCCNC(=N)N)NC(=O)[C@@H]2CCCN2C1=O |  | 54
CSCC[C@@H]1NC(=O)[C@H](NC(C)=O)CSSC[C@@H](C(N)=O)NC(=O)CNC(=O)[C@H](CCCNC(=N)N)NC(=O)[C@H](CC(C)C)NC(=O)[C@H](CCCN)NC(=O)[C@@H]2CCCN2C1=O |  | 28
CSCC[C@@H]1NC(=O)[C@H](NC(C)=O)CSSC[C@@H](C(N)=O)NC(=O)CNC(=O)[C@H](CCCN)NC(=O)[C@H](CC(C)C)NC(=O)[C@H](CCCNC(=N)N)NC(=O)[C@@H]2CCCN2C1=O |  | 0
CSCC[C@H]1CN2CCC[C@H]2C(=O)N[C@@H](CCCNC(=N)N)C(=O)N[C@@H](CC(C)C)C(=O)N[C@@H](CCCNC(=N)N)C(=O)NCC(=O)N[C@H](C(N)=O)CSSC[C@@H](NC(C)=O)C(=O)N1 |  | 33
CSCC[C@H](NC(=O)[C@@H]1CCCN1C(=O)[C@@H](CCCNC(=N)N)[C@H]1CSSC[C@H](N)C(=O)NCC(=O)N[C@@H](CCCNC(=N)N)C(=O)N[C@@H](CC(C)C)C(=O)N1)C(=O)NC(C)=O |  | 34
CSCC[C@@H]1NC(=O)[C@H](NC(C)=O)CSSC[C@@H](C(N)=O)NC(=O)CNC(=O)[C@H](CCCNC(=N)N)NC(=O)[C@H](CC(C)C)NC(=O)[C@H](CCCNC(=N)N)NC[C@@H]2CCCN2C1=O |  | 0
CSCC[C@@H]1NC(=O)[C@H](NC(C)=O)C/C=C\C[C@@H](C(N)=O)NC(=O)CNC(=O)[C@H](CCCNC(=N)N)NC(=O)[C@H](CC(C)C)NC(=O)[C@H](CCCNC(=N)N)NC(=O)[C@@H]2CCCN2C1=O |  | 22
CSCC[C@@H]1NC[C@H](NC(C)=O)CSSC[C@@H](C(N)=O)NC(=O)CNC(=O)[C@H](CCCNC(=N)N)NC(=O)[C@H](CC(C)C)NC(=O)[C@H](CCCNC(=N)N)NC(=O)[C@@H]2CCCN2C1=O (H-[X1]PRLRGC-NH2; disulfide 1-7) |  | 37
CSCC[C@@H]1NC(=O)[C@H](NC(C)=O)CNC(=N)NC[C@@H](C(N)=O)NC(=O)CNC(=O)[C@H](CCCNC(=N)N)NC(=O)[C@H](CC(C)C)NC(=O)[C@H](CCCNC(=N)N)NC(=O)[C@@H]2CCCN2C1=O |  | 0
CSCC[C@@H]1NC(=O)[C@H](NC(C)=O)Cc2cn(nn2)CC[C@@H](C(N)=O)NC(=O)CNC(=O)[C@H](CCCNC(=N)N)NC(=O)[C@H](CC(C)C)NC(=O)[C@H](CCCNC(=N)N)NC(=O)[C@@H]2CCCN2C1=O |  | 13
COCC[C@@H]1NC(=O)[C@H](NC(C)=O)CSSC[C@@H](C(N)=O)NC(=O)CNC(=O)[C@H](CCCNC(=N)N)NC(=O)[C@H](CC(C)C)NC(=O)[C@H](CCCNC(=N)N)NC(=O)[C@@H]2CCCN2C1=O |  | 0
CSCC[C@@H]1NC(=O)[C@H](NC(C)=O)CSSC[C@@H](C(N)=O)NC(=O)CNC(=O)[C@H](CCCN)NC(=O)[C@H](CC(C)C)NC(=O)[C@H](CCCN)NC(=O)[C@@H]2CCCN2C1=O |  | 31
CSCC[C@@H]1NC(=O)[C@H](NC(C)=O)CSSC[C@@H](C(N)=O)NC(=O)CNC(=O)[C@H](CCCNC(=N)N)NC[C@H](CC(C)C)NC(=O)[C@H](CCCNC(=N)N)NC(=O)[C@@H]2CCCN2C1=O |  | 40
CSCC[C@@H]1NC(=O)C(NC(C)=O)CSCC(C(N)=O)NC(=O)CNC(=O)[C@H](CCCNC(=N)N)NC(=O)[C@H](CC(C)C)NC(=O)[C@H](CCCNC(=N)N)NC(=O)[C@@H]2CCCN2C1=O (mixture of isomers) |  | 41
CSCC[C@@H]1NC(=O)[C@H](NC(C)=O)CSSC[C@@H](C(N)=O)NC(=O)CNC(=O)[C@H](CCCNC(=N)N)NC(=O)[C@H](CC(C)C)NC(=O)[C@H](CCCNC(=N)N)NC(=O)[C@@H]2c3ccccc3CCN2C1=O |  | 21
CSCC[C@@H]1NC(=O)[C@H](NC(C)=O)CSSC[C@@H](C(N)=O)NC(=O)CNC(=O)[C@H](CCCNC(=N)N)NC(=O)[C@H](CC(C)C)NC(=O)[C@H](CCCNC(=N)N)NC(=O)CN(C)C1=O |  | 22
CSCC[C@@H]1NC(=O)[C@H](NC(C)=O)CSSC[C@@H](C(N)=O)NC(=O)CNC(=O)[C@H](CCCNC(=N)N)NC(=O)[C@H](CC(C)C)NC(=O)[C@H](CCCNC(=N)N)NC(=O)c2ccccc2NC1=O |  | 0
